Assay outcomes from PubChem.
In the library only some 4.5% were active in any assay of this set; here they are far more common.
RGS4 inh: inhibitors of human RGS4; HEK293 M3R/RGS4 inducible, Fluo-4 calcium flux; stronger effect = higher value; triggered by carbachol at its EC20; B-score at 10 µM; 0.45% of 310,000 active; AID 463165;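 active = B-score, a plate-corrected calcium signal, over three deviations above library mean, with baseline fluorescence within five deviations of library mean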;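 note: RGS4 expression induced by doxycycline in cells with stable M3 receptor; B-score is computed from the integrated fluorescence ratio over baseline after carbachol; higher B-score means a larger calcium signal and so more RGS4 inhibition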
Target sequence (P49798 whole entry, looked up): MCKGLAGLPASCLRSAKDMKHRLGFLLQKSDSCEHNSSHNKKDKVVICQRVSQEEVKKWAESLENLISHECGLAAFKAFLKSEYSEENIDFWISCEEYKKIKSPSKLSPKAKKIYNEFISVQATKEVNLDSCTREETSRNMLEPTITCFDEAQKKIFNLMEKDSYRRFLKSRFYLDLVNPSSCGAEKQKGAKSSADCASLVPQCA
MrgX1 allo act: human MrgX1 positive allosteric modulation, primary screen; MrgX1-HEK293, Fluo-4 calcium flux, FDSS; stronger effect = higher value; B-score at 10 µM; 0.63% of 310,000 active;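 active = plate-corrected calcium response at least 3 library SD above typical, normal starting fluorescence, not activating the receptor alone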;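 note: compound read alongside a low EC10 to EC30 dose of BAM8-22 agonist; peak minus trough fluorescence over baseline measured at the second addition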
Target sequence (Q96LB2 whole entry, looked up): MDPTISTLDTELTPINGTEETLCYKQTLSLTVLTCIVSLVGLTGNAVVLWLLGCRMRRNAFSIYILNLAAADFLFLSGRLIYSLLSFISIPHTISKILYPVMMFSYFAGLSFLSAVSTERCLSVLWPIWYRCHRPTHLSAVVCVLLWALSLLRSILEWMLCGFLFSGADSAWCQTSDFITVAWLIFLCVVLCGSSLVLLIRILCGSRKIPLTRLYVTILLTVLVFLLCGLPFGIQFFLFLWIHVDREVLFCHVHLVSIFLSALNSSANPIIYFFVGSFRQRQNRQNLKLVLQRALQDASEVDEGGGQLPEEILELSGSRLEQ
MrgX1 agonist: activates human MrgX1 receptor signaling; MrgX1-HEK293 cells, Fluo-4 calcium fluorescence, agonist mode; stronger effect = higher value; Q96LB2; AID 588627; B-score at 10 µM; 0.44% of 310,000 active;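 active = calcium response B-score plate-corrected fluorescence ratio at least 3 library SD, with starting fluorescence B-score inside 5 SD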
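System: HEK293 cells stably expressing human MrgX1 receptor; Dosing: test compound in the initial addition of three; Schedule: overnight plating, then 30 min 37 °C plus 30 min room-temperature dye loading; Detection: kinetic calcium dye fluorescence, Fluo-4 NW; Controls: per-plate positive and negative controls for Z′ factor.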
MrgX1 antag: human MrgX1 receptor antagonism, primary screen | 1.3% of 310,000 active | AID 588676 | MRGX1-HEK293 calcium flux, Fluo-4, BAM8-22 antagonism; stronger effect = lower value | Q96LB2 | B-score at 10 µM;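 active = calcium-response B-score plate-corrected more than 3 library SD below zero, starting fluorescence within 5 deviations, no agonist response on first addition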;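 note: peak minus trough fluorescence over baseline after final BAM8-22 challenge near maximal dose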
RGS4 pot: RGS4 potentiation or activation; HEK293 M3R/inducible RGS4, carbachol calcium flux Fluo4; stronger effect = lower value; 0.92% of 310,000 active; B-score at 10 µM;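 active = B-score of the integrated calcium signal more than 4 SD below the library mean, with starting fluorescence not abnormally high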;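 note: negative B-score means reduced calcium response which marks RGS4 activation or potentiation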
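test system = HEK293 cells with stable M3R and inducible RGS4 | schedule = recording 10 s baseline at 1 Hz, 100 s post-agonist | technique = Fluo4-AM (2 µM) calcium-flux fluorescence, kinetic read | measure = Agonist-evoked peak-minus-minimum fluorescence over baseline, integrated ratio, B score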
PHOSPHO1 inh: PHOSPHO1 (human) inhibition; Q8TCT1; recombinant PHOSPHO1, absorbance phosphatase assay; inhibition, % at 13.3 µM; 1.1% of 290,000 active; in the data active = inhibition above about 60%
RGS4 block valid: RGS4 inhibitor validation. 65% of 1,700 active. HEK293 M3R/RGS4, carbachol calcium Fluo-4 fluorescence; carbachol added at its EC20; 0 = buffer wells, 100 = carbachol control. calcium response, % at 10 µM. shares compounds with RGS4 inh;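 active = duplicate-averaged calcium response above the buffer-only control mean plus 5 SD of those controls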;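 note: integrated fluorescence ratio F max minus min over baseline F0; higher response in RGS4-induced cells means RGS4 inhibition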
M3R Ca ctr: non-induced cell nonspecific activity of RGS4 inhibitors. shares compounds with RGS4 inh. HEK293 M3R non-induced, carbachol calcium Fluo-4; submaximal (EC20) carbachol stimulus; buffer wells 0%, carbachol control wells 100%. activity (percent), % at 10 µM. 20% of 1,900 active; call rule not given here;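 note: RGS4 induction absent so cells express M3R without RGS4; higher means more calcium signal and flags a non-specific hit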
RGS4 inh ctr2: signal in non-induced cells without carbachol, RGS4 inhibitor counter-screen; HEK293 M3R/RGS4 non-induced, Fluo-4 calcium, no carbachol; normalised: buffer wells 0%, carbachol wells 100%; 22% of 1,900 active; shares compounds with RGS4 inh; calcium response (agonist-mode artifact), % at 10 µM;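 active = duplicate-averaged calcium rise in uninduced cells above buffer wells' mean plus 5 SD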
* marks the source's active call; other numbers are inactive results; i = inactive; / = no result given.

SMILES | RGS4 inh | MrgX1 allo act | MrgX1 agonist | MrgX1 antag | RGS4 pot | PHOSPHO1 inh | RGS4 block valid | M3R Ca ctr | RGS4 inh ctr2
O=C(O)CCCN1C(=O)/C(=C\c2ccc(-c3nc4ccccc4s3)o2)SC1=S | 20.6* | i | i | -7.98* | -7.86* | 92.7* | 13.5%* | i | 125.5%*
CCc1cccc(CC)c1NC(=O)CSc1nnc(C2CC2)n1C | i | i | i | i | i | 2.3 | / | / | /
O=C(Nc1ccc(NC(=O)c2cc3ccccc3o2)cc1)c1ccc2c(c1)OCCO2 | i | i | i | i | i | 39.7 | / | / | /
CCOC(=O)[C@@H]1[C@H]2COc3cc(OC)ccc3[C@H]2N2C(=O)N(c3ccc(C(F)(F)F)cc3)C(=O)[C@@]12C | i | i | i | i | i | -52.4 | / | / | /
CC(C)c1cc(C(C)C)c(S(=O)(=O)N2c3ccccc3[C@]3(Br)C[C@H]4C(=O)N[C@@H](Cc5ccccc5)C(=O)N4[C@H]23)c(C(C)C)c1 | i | / | / | / | i | / | / | / | /
O=C(/C=C/c1ccnc2ccccc12)c1cccs1 | 13.5* | i | i | i | i | 34.9 | 18.5%* | 41.0%* | i
CCCN(C(=O)Cc1c(C(=O)O)n(C)c2ccccc12)c1cccc(C)c1 | 6.23* | i | i | i | i | / | 12.5%* | 67.5%* | 11.5%*
O=C1Nc2ccccc2/C1=N/N=C/c1ccc(-c2ccc([N+](=O)[O-])cc2)o1 | 4.83* | / | / | / | i | 26.7 | 7.5%* | 35.0%* | i
O=C(C[n+]1ccc(/C=C/c2ccccc2)cc1)c1ccc2c(c1)OCCO2 | i | i | i | i | i | 26.8 | / | / | /
O=C(/C=C/c1cccnc1)c1cccc(O)c1 | 12.1* | i | i | i | i | 40.5 | 37.0%* | i | i
COc1ccc(CNC(=O)C/C(C)=N/NC(=O)c2ccc(OC)cc2OC)cc1 | i | i | i | i | i | 21.7 | / | / | /
CCOC(=O)N1CCc2c(sc3c2c(=O)n(Cc2ccccc2)c(=O)n3Cc2ccccc2F)C1 | 7.34* | i | i | i | i | 23.5 | 56.5%* | 33.5%* | i
COc1cc(CN2CCN(C3CCC3)CC2CCO)cc(OC)c1 (stereo not drawn) | i | i | i | i | i | 13.9 | / | / | /
CCn1c2ccccc2c2cc(NC(=O)CSc3nnc(-c4ccc(OC)c(OC)c4)n3N)ccc21 | i | i | i | i | i | 44.7 | i | i | i
Oc1ccc(Cl)cc1C=NCCc1ccccc1 | 5.02* | i | i | i | i | 2.4 | 21.5%* | 35.0%* | 11.0%*
CCOC(=O)c1c(C)[nH]c(C(=O)CN2C(=O)NC(C)(c3ccc4ccccc4c3)C2=O)c1C (stereo not drawn) | 5.7* | i | i | i | i | -22.8 | 9.0%* | i | i
N#C/C(=C\c1ccc(OC(F)F)cc1)C(=O)N1CCCCC1 | 5.85* | i | i | i | i | 43.6 | 16.0%* | i | i
CCOC(=O)N1CCc2c(sc3c2c(=O)n(Cc2ccccc2)c(=O)n3Cc2cccc(C)c2)C1 | 6.84* | i | i | i | i | 1.3 | 31.5%* | 38.5%* | i
OC(COc1ccc2ccccc2c1Br)Cn1cnc(-c2ccccc2)c1 (stereo not drawn) | 9.28* | i | i | i | i | 0.3 | 10.0%* | i | i
CCCCCC(=O)Nc1ccc(S(=O)(=O)Nc2nccnc2OC)cc1 | i | i | i | i | i | -2.4 | / | / | /
O=C(CSc1nnnn1C1CCCC1)Nc1ccccc1F | i | i | i | i | i | 0.1 | / | / | /
Cc1cc(Cl)ccc1OCc1n[nH]c(=S)n1C1CCCCC1 | i | i | i | i | i | 54.6 | / | / | /
Cc1ccc(N(Cc2cc3ccc(C)cc3[nH]c2=O)C(=O)c2ccco2)c(C)c1 | i | i | i | i | i | 8.3 | i | i | i
COc1ccc(C2CC(c3cccs3)=NN2S(=O)(=O)c2ccc(C)cc2)cc1 (stereo not drawn) | 6.22* | i | i | i | i | / | 17.0%* | i | i
CC(C)NC(=S)N/N=C/c1cc(Br)ccc1O | 5.76* | i | i | i | i | -9.7 | 11.5%* | i | i
SMILES | RGS4 inh | MrgX1 allo act | MrgX1 agonist | MrgX1 antag | RGS4 pot | PHOSPHO1 inh | RGS4 block valid | M3R Ca ctr | RGS4 inh ctr2
CCc1nn(C(C)C(=O)NCCc2ccccc2)c(=O)c2cc3occc3n12 (stereo not drawn) | i | i | i | i | i | 42.2 | / | / | /
COc1ccc2c(c1[N+](=O)[O-])CCC/C2=N/OC(=O)c1ccccc1SC | i | i | i | i | i | 16.9 | / | / | /
CS(=O)(=O)N(CC(=O)NCCSCc1ccccc1)c1ccccc1F | i | i | i | i | i | / | / | / | /
COc1cccc(OC)c1C(=O)Nc1nc(-c2ccccc2)cs1 | i | i | i | i | i | 3.1 | i | i | i
Cc1cc(C)c(NC(N)=S)c(C)c1 | i | i | i | i | i | 24.6 | / | / | /
CC(=O)Oc1ccccc1C(=O)NC(C)CCc1ccccc1 (stereo not drawn) | i | i | i | i | i | 31.1 | / | / | /
CCc1ccc(C(c2c(C)nn(-c3ccccc3)c2N)c2c(C)nn(-c3ccccc3)c2N)cc1 | i | i | i | i | i | -10.5 | / | / | /
COc1ccc(C(=O)N2CCCc3ccccc32)cc1 | i | i | i | i | i | 13.2 | / | / | /
O=c1cc(-c2ccc(Cl)cc2)nc(N2CCN(c3ccccc3)CC2)[nH]1 | 9.74* | i | i | i | i | 18.9 | i | 32.0%* | i
COc1ccc(/C=C/C(=O)c2sc(-c3ccccc3)nc2C)cc1 | i | i | i | i | i | 18.0 | / | i | 39.5%*
CNc1nnc(-c2ccncc2)s1 | i | i | i | i | i | 3.6 | / | / | /
